# Measured values published in ChEMBL document CHEMBL4038305, “Benzoxaborole Antimalarial Agents. Part 5. Lead Optimization of Novel Amide Pyrazinyloxy Benzoxaboroles and Identification of a Preclinical Candidate” (J Med Chem, 2017).
# Columns and labels:
# Plasmodium berghei [1] = assay: Antimalarial activity against Plasmodium berghei infected in Swiss Webster mouse assessed as mouse survival rate at 200 mg/kg administered once daily via oral gavage for 4 consecutive days beginning 1 hr after infection measured on day 16 post infection relative to control; format: functional
# Procedure, shortened: (§1)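 P. berghei-infected erythrocytes taken from a previously infected mouse were injected intraperitoneally. Oral dosing, once daily for 4 consecutive days, began 1 h after infection, in polyethylene glycol 300/propylene glycol/water (55/25/20 by weight). Chloroquine at 30 mg/kg was the positive control, with a vehicle-only group. Percent survival was recorded daily from day 4 to day 20.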
# [2] = Oral bioavailability in Beagle dog at 5 mg/kg by HPLC/MS analysis; format: ADME, organism-based, Canis lupus familiaris; conditions: in vivo
# Procedure, shortened: (§2)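 Female CD-1 mice, male SD rats or beagle dogs given 5 mg/kg by iv injection or oral gavage. Formulation was PEG300/propylene glycol/water 55/25/20, pH 6. Blood samples analysed by HPLC–MS/MS; parameters include AUC0-inf extrapolated to infinity and terminal half-life.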
# Salmonella typhimurium [3] = assay: Genotoxicity in Salmonella typhimurium TA1537 assessed as number of revertants per plate at 150 ug/plate in absence of rat liver S9 fraction by Ames test (reference value: 19 +/- 9); format: toxicity; conditions: salmonella enterica subsp. enterica serovar typhimurium
# Escherichia coli [4] = assay: Genotoxicity in Escherichia coli WP2uvrA assessed as number of revertants per plate at 150 ug/plate in absence of rat liver S9 fraction by Ames test (reference value: 45 +/- 9); format: toxicity
# Salmonella typhimurium [5] = assay: Genotoxicity in Salmonella typhimurium TA1535 assessed as number of revertants per plate at 50 ug/plate in presence of rat liver S9 fraction by Ames test (reference value: 10); format: toxicity; conditions: salmonella enterica subsp. enterica serovar typhimurium
# Plasmodium falciparum [6] = assay: Antimalarial activity against Plasmodium falciparum TM90C2B infected in human erythrocytes assessed as reduction in [3H]-hypoxanthine incorporation preincubated for 24 hrs followed by [3H]-hypoxanthine addition measured after 24 hrs by scintillation counting method; format: functional, cell-based
# Salmonella typhimurium [7] = assay: Genotoxicity in Salmonella typhimurium TA98 assessed as number of revertants per plate at 1500 ug/plate in presence of rat liver S9 fraction by Ames test (reference value: 19 +/- 8); format: toxicity; conditions: salmonella enterica subsp. enterica serovar typhimurium
# Plasmodium falciparum [8] = assay: Antimalarial activity against intraerythrocytic stage of Plasmodium falciparum assessed as time required for maximal killing effect at 100 times IC50 preincubated for 24 hrs followed by [3H]-hypoxanthine addition measured after 24 hrs by scintillation counting method; format: functional
# Procedure, shortened: (§3)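 In vitro P. falciparum parasite reduction ratio assay run at 10×, 30× and 100× IC50. Derived parameters: lag phase (time to maximal killing), PRR (parasites killed per life cycle) and PCT99.9% (time to clear 99.9% of the initial parasite population).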
# Rattus norvegicus [9] = assay: Genotoxicity in rat assessed as change in polychromatic erythrocytes in bone marrow at 2000 mg/kg administered via oral gavage measured after 48 hrs post dose by micronucleus assay relative to control; format: toxicity, organism-based; conditions: in vivo
# [10] = Volume of distribution at steady state in Sprague-Dawley rat at 5 mg/kg, iv by HPLC/MS analysis; format: ADME, organism-based; conditions: in vivo, read-out: Vdss
# Plasmodium falciparum [11] = assay: Antimalarial activity against intraerythrocytic stage of Plasmodium falciparum assessed as parasite reduction ratio at 30 times IC50 preincubated for 24 hrs followed by [3H]-hypoxanthine addition measured after 24 hrs by scintillation counting method; format: functional; procedure, shortened: as §3
# Salmonella typhimurium [12] = assay: Genotoxicity in Salmonella typhimurium TA100 assessed as number of revertants per plate at 1.5 ug/plate in absence of rat liver S9 fraction by Ames test (reference value: 154 +/- 9); format: toxicity; conditions: salmonella enterica subsp. enterica serovar typhimurium
# Rattus norvegicus [13] = assay: Genotoxicity in rat assessed as change in polychromatic erythrocytes in bone marrow at 2000 mg/kg administered via oral gavage measured after 24 hrs post dose by micronucleus assay relative to control; format: toxicity, organism-based; conditions: in vivo
# Escherichia coli [14] = assay: Genotoxicity in Escherichia coli WP2uvrA assessed as number of revertants per plate at 15 ug/plate in presence of rat liver S9 fraction by Ames test (reference value: 42 +/- 6); format: toxicity
# Escherichia coli [15] = assay: Genotoxicity in Escherichia coli WP2uvrA assessed as number of revertants per plate at 5000 ug/plate in presence of rat liver S9 fraction by Ames test (reference value: 42 +/- 6); format: toxicity
# Lymphocyte [16] = assay: Genotoxicity in human lymphocytes assessed as replication index at 160 ug/mL after 3 hrs in absence of rat liver S9 fraction by micronucleus assay relative to control; format: toxicity, cell-based
# Procedure, shortened: (§4)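 Human lymphocytes exposed for 3 h with or without rat liver S9, or 28 h without S9, with 1% DMSO as vehicle control. Replication index = (binucleated + 2 × multinucleated cells)/total cells. Cytotoxicity (%) = 100 − (RI treated/RI vehicle) × 100.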
# Salmonella typhimurium [17] = assay: Genotoxicity in Salmonella typhimurium TA98 assessed as number of revertants per plate at 500 ug/plate in presence of rat liver S9 fraction by Ames test (reference value: 19 +/- 8); format: toxicity; conditions: salmonella enterica subsp. enterica serovar typhimurium
# Lymphocyte [18] = assay: Genotoxicity in human lymphocytes assessed as increase in frequency of micronucleated cells at 40 ug/mL after 28 hrs in absence of rat liver S9 fraction by micronucleus assay (reference value: 0.74%); format: toxicity, cell-based
# Lymphocyte [19] = assay: Genotoxicity in human lymphocytes assessed as replication index at 355.15 ug/mL after 3 hrs in presence of rat liver S9 fraction by micronucleus assay relative to control; format: toxicity, cell-based; conditions: s9, 3 h; procedure, shortened: as §4
# [20] = Oral bioavailability in Sprague-Dawley rat at 5 mg/kg by HPLC/MS analysis; format: ADME, organism-based; conditions: in vivo; procedure, shortened: as §2
# Salmonella typhimurium [21] = assay: Genotoxicity in Salmonella typhimurium TA98 assessed as number of revertants per plate at 500 ug/plate in absence of rat liver S9 fraction by Ames test (reference value: 14 +/- 6); format: toxicity; conditions: salmonella enterica subsp. enterica serovar typhimurium
# Salmonella typhimurium [22] = assay: Genotoxicity in Salmonella typhimurium TA100 assessed as number of revertants per plate at 500 ug/plate in presence of rat liver S9 fraction by Ames test (reference value: 141 +/- 1); format: toxicity; conditions: salmonella enterica subsp. enterica serovar typhimurium
# Plasmodium berghei [23] = assay: Antimalarial activity against Plasmodium berghei infected in Swiss Webster mouse assessed as mouse survival rate at 3 mg/kg administered once daily via oral gavage for 4 consecutive days beginning 1 hr after infection measured on day 7 post infection relative to control; format: functional; procedure, shortened: as §1
# Plasmodium berghei [24] = assay: Antimalarial activity against Plasmodium berghei infected in Swiss Webster mouse assessed as mouse survival rate at 3 mg/kg administered once daily via oral gavage for 4 consecutive days beginning 1 hr after infection measured on day 8 post infection relative to control; format: functional; procedure, shortened: as §1
# Plasmodium berghei [25] = assay: Antimalarial activity against Plasmodium berghei infected in Swiss Webster mouse assessed as mouse survival rate at 100 mg/kg administered once daily via oral gavage for 4 consecutive days beginning 1 hr after infection measured on day 18 post infection relative to control; format: functional
# Procedure, shortened: (§5)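 Mice given an intraperitoneal injection of P. berghei-infected erythrocytes taken from a previously infected animal. Oral dosing once daily for 4 consecutive days, starting 1 h after infection. Vehicle: polyethylene glycol 300/propylene glycol/water (weight ratio 55/25/20). Percent survival recorded daily from day 4 to day 20. Chloroquine 30 mg/kg and vehicle-only groups served as controls.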
# Plasmodium berghei [26] = assay: Antimalarial activity against Plasmodium berghei infected in Swiss Webster mouse assessed as mouse survival rate at 11 mg/kg administered once daily via oral gavage for 4 consecutive days beginning 1 hr after infection measured on day 12 post infection relative to control; format: functional; procedure, shortened: as §5
# Plasmodium berghei [27] = assay: Antimalarial activity against Plasmodium berghei infected in Swiss Webster mouse assessed as mouse survival rate at 11 mg/kg administered once daily via oral gavage for 4 consecutive days beginning 1 hr after infection measured on day 13 post infection relative to control; format: functional; procedure, shortened: as §5
smiles,measurement,setting,value
CCCC1(O)CN(C(=O)c2cnc(Oc3ccc4c(c3C)B(O)OC4)cn2)C1,survival at 200 mg/kg,Plasmodium berghei [1],100%
Cc1c(Oc2cnc(C(=O)N3CC(C)(O)C3)cn2)ccc2c1B(O)OC2,bioavailability,[2],127%
same,Activity,Salmonella typhimurium [3],15
same,Activity,Escherichia coli [4],56
same,Activity,Salmonella typhimurium [5],11
same,IC50,Plasmodium falciparum [6],60 nM
same,Activity,Salmonella typhimurium [7],15
same,Time,Plasmodium falciparum [8],0 h
same,Activity,Rattus norvegicus [9],-12%
same,Vd,[10],0.831 L/kg
same,log(ratio),Plasmodium falciparum [11],4.9
same,Activity,Salmonella typhimurium [12],144
same,Activity,Rattus norvegicus [13],-4%
same,Activity,Escherichia coli [14],50
same,Activity,Escherichia coli [15],34
same,Activity,Lymphocyte [16],2%
same,Activity,Salmonella typhimurium [17],18
same,Activity,Lymphocyte [18],1.18%
same,Activity,Lymphocyte [19],7%
same,bioavailability,[20],96%
same,Activity,Salmonella typhimurium [21],10
same,Activity,Salmonella typhimurium [22],132
Cc1c(Oc2cnc(C(=O)NC(C)CO)cn2)ccc2c1B(O)OC2 (configuration not stated),survival at 3 mg/kg,Plasmodium berghei [23],60%
same,survival at 3 mg/kg,Plasmodium berghei [24],0%
Cc1c(Oc2cnc(C(=O)N3CC(O)(C(C)C)C3)cn2)ccc2c1B(O)OC2,survival at 100 mg/kg,Plasmodium berghei [25],80%
same,survival at 11 mg/kg,Plasmodium berghei [26],20%
same,survival at 11 mg/kg,Plasmodium berghei [27],20%
